# Assay outcomes (PubChem)
# Only some compounds are listed: those with a hit (about 2.6% of all), similar ones and a draw of the others.
# T cruzi inh = blocks replication of Trypanosoma cruzi; inhibition, % (test concentration not listed); AID 1885; T. cruzi beta-gal in NIH3T3, luminescence, 90 h; 1.4% of 300,000 active;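 active = mean inhibition across valid replicates above about 55%, limit read from the data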;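 note: signal also drops with host cell toxicity which is not excluded here; 0% = plate median of DMSO wells and 100% = zero luminescence signal; higher percent means less beta-gal luminescence so fewer parasites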
#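 System: NIH/3T3 fibroblasts plus reporter T. cruzi. Medium: DMEM plus 2% FBS. Probe or stimulus: 5000 reporter trypomastigotes per well. Compound: single 50 nL compound addition per well in DMSO. Incubation: co-culture of at least 90 h after 3 h attachment. Detection: GalScreen β-gal luminescence, detergent lysis, 60 min. Evaluation: parasite load inhibition, %.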
# PolyA inh = yeast polyadenylation inhibition; S. cerevisiae SKY197-pL101 polyadenylation reporter, beta-gal luminescence; efflux-impaired pdr1/pdr3 knockout yeast; score 100 = 6 SD above DMSO; activity score, % at 12 µM; 0.02% of 300,000 active; AID 1875;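 active = lowest replicate activity score at least 50, where 100 means six control SD above control mean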;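 note: yeast exposed to compound for 9 h at 30 °C; higher score means more reporter readthrough which indicates perturbed polyadenylation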
# CHT allo act = allosteric activators of human choline transporter CHT; 0.49% of 310,000 active; CHT-expressing cells, membrane potential dye, choline EC20; hits give high values; LV-AA mutant CHT in HEK293 cells; Q9GZV3; B-score at 10 µM; AID 488977;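 active = initial fluorescence not abnormally high and integrated response B-score, plate-corrected, over 3 SD above library mean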
# Target sequence (Q9GZV3 whole entry, looked up): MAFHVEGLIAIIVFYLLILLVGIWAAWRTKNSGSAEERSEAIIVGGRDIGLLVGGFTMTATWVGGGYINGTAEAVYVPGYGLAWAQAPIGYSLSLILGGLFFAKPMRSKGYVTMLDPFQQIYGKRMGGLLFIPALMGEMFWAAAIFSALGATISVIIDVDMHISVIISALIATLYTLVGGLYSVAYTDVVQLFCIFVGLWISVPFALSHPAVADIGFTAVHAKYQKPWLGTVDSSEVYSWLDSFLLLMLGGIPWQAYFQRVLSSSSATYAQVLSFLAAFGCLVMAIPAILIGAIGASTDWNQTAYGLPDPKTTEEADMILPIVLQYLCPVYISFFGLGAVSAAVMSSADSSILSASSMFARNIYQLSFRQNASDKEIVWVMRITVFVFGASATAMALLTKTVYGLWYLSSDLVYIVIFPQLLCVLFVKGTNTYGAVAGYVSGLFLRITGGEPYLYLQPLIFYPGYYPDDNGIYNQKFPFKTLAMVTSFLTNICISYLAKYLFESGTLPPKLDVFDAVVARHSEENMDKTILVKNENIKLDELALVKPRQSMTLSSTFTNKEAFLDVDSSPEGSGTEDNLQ
# CHT block = inhibits the human high affinity choline transporter. Q9GZV3. CHT-expressing cells, membrane potential dye, choline response; hits give low values. B-score at 10 µM. 0.86% of 310,000 active. AID 488975;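 active = B-score over 3 SD under the library average, and starting fluorescence ratio not unusually high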;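 note: choline stimulus applied at its EC90 after an EC20 pre-addition; B-score computed on integrated fluorescence ratio after choline addition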
# CHT inh conf = human CHT inhibition, confirmatory screen; AID 493221; 70% of 2,400 active; CHT-expressing cells, choline membrane potential dye; LV-to-AA substituted CHT, HEK293 cells; CHT activity remaining % of control (hits give low values), % at 10 µM; shares compounds with CHT block;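 active = choline transporter activity left, mean of duplicates at 10 µM, below buffer-only control mean minus 3 SD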;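 note: depolarization triggered by choline at its EC90 following an EC20 pre-addition; 0% = hemicholinium-3 full block and 100% = buffer-only control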
# HEK293 MPD ctr = activity in parental HEK293 cells lacking CHT; shares compounds with CHT block; membrane potential dye, choline response; active = decrease or increase beyond buffer ±3SD; membrane potential ratio readout (active if shifted either direction beyond buffer ±3SD; no single direction) at 10 µM; 4% of 2,400 active;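 note: parental cells lack the transporter so any hit is non-specific; ratio is peak minus trough fluorescence over baseline after EC90 choline challenge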
# Starred values were filed as active, the others as inactive; i = inactive; u = inconclusive; x = no result given.
SMILES,T cruzi inh,PolyA inh,CHT allo act,CHT block,CHT inh conf,HEK293 MPD ctr
CC1CCCCC1NC(=O)CN(C)S(=O)(=O)c1ccc2c(c1)CCC(=O)N2 (stereo not given),6.4,-11.2,i,i,x,x
NC(=O)COC(=O)c1ccc(Cl)c(S(=O)(=O)N2CCN(c3ccc(F)cc3)CC2)c1,11.9,9.8,i,-7.11*,59.4%*,i
CCCNc1nc2c(c(=O)n(C)c(=O)n2C)n1CCC(C)C,12.1,-4.4,i,-6.87*,45.9%*,i
CCc1ccc(S(=O)(=O)NCc2cn3ccsc3n2)s1,-21.1,0.3,i,i,x,x
Nc1cc(=O)[nH]c(SCC(=O)Nc2ccc(Oc3ccccc3)cc2)n1,-15.1,2.3,i,i,x,x
CS(=O)(=O)c1ncc(Cl)c(C(=O)Nc2ccc(OC(F)F)cc2)n1,55.0*,-6.9,i,-6.46*,50.1%*,i
Cc1ccccc1-c1nc(CS(=O)(=O)CC(=O)N2CCOCC2)c(C)o1,-11.1,-12.1,i,i,x,x
Cc1c(OCC(=O)NCCCN2CCCC2=O)ccc2c3c(c(=O)oc12)CCCC3,18.6,-7.3,i,i,x,x
CC1CCCN(CCCNC(=O)c2nn(C)c3c2CSc2ccccc2-3)C1 (stereo not given),36.7,3.4,i,-6.15*,23.4%*,i
COc1cc(C=Nc2cccc(C)c2)c(O)c([N+](=O)[O-])c1,46.6,-15.7,i,-6.91*,68.0%*,i
CCCN1CCN(C(=S)Nc2ccc3nc(N4CCN(CC)CC4)cc(C)c3c2)CC1,42.3,0.6,i,-9.17*,22.2%*,i
C/C(=N\NC(=O)C(O)c1ccccc1)c1ccc(Br)s1 (stereo not given),-16.5,3.2,i,i,x,x
Cc1onc(-c2ccccc2)c1C(=O)NNC(=S)NC(=O)c1ccc(Br)cc1,5.3,-0.6,i,-6.19*,54.8%*,i
COc1ccc(N2CCN(c3nc(NCCO)nc(N4CCOCC4)n3)CC2)cc1,-0.2,7.1,i,-6.07*,i,i
CCC(C)N(C(=O)c1csnn1)C(C(=O)NCc1ccc(F)cc1)c1ccccc1F (stereo not given),2.1,u,i,i,x,x
CCN1CCCC1CNC(=O)c1ccc2c(c1)N(Cc1cccc(Cl)c1)C(=O)c1ccccc1S2(=O)=O (stereo not given),23.7,3.3,i,-11.7*,27.5%*,i
Cc1ccc(S(=O)(=O)NCCC(=O)N2CCC(Cc3ccccc3)CC2)cc1,6.8,-0.4,i,i,i,i
COC(=O)c1c(N2C(=O)[C@H]3[C@@H](C2=O)[C@]2(C(=O)Nc4ccc(C)cc42)N2CCC[C@@H]32)sc(C)c1C,-11.8,23.9,i,i,x,x
O=C1NC(c2ccccc2)=C(c2ccc3ccccc3n2)C(c2ccncc2)N1 (stereo not given),5.7,7.3,i,-6.28*,47.4%*,i
COC(=O)N(NC(=O)C(O)(CCC(C)C)CCC(C)C)c1ccccc1,-5.4,4.7,i,i,i,i
CC(=O)Nc1c2c3c(cccc3n(C)c1=O)C(=O)c1ccccc1-2,0.7,11.1,i,-5.86*,44.5%*,2.42*
CCC(C(=O)NCc1ccccc1OC)c1ccccc1 (stereo not given),8.1,-2.4,i,i,i,i
O=C(Nc1ccc(F)cc1)c1cccc2c1C(=O)N(CC1CCCO1)C2 (stereo not given),13.0,-12.5,i,i,x,x
Cn1c(=O)c2c(nc(N3CCc4ccccc4C3)n2Cc2ccccc2F)n(C)c1=O,17.5,-5.5,i,i,x,x
COC(=O)CN1C(=O)COc2ccc(S(=O)(=O)NCc3ccc(Cl)cc3)cc21,8.3,-14.1,i,-6.08*,i,i
SMILES,T cruzi inh,PolyA inh,CHT allo act,CHT block,CHT inh conf,HEK293 MPD ctr
CC[C@@H]1[C@H]2CCCC(=O)N3CC[C@@H](C[C@H]1O)[C@@H]23,-1.1,17.2,i,i,x,x
CCCNC(=O)CN1C(=O)COc2ccc(S(=O)(=O)N3CC(C)CC(C)C3)cc21 (stereo not given),5.3,5.5,i,i,x,x
CCC(C(=O)Nc1ccc(OC)c(Cl)c1)c1ccccc1 (stereo not given),15.8,-1.5,i,-6.58*,i,i
c1ccc(-c2csc(NC3=NCCCCC3)n2)cc1,24.9,3.0,i,-7.06*,i,i
N#Cc1ccccc1Sc1ccccc1C(=O)OCC(N)=O,-26.2,9.1,i,i,x,x
CCn1ncc(Br)c1C(=O)NC(C)c1ccccc1 (stereo not given),-15.6,-1.1,i,-5.84*,i,i
Cn1c(SCc2ccccc2C#N)nc2ccccc2c1=O,20.3,-13.4,i,i,x,x
O=C(NC1CCCCC1)C(c1ccc2ncccc2c1)N(Cc1ccccc1)C(=O)c1ccc2c(c1)OCCO2 (stereo not given),9.3,2.5,i,-6.68*,46.9%*,i
COc1ccc(/C=C2/SC(=S)N(CCCC(=O)N3CCN(C)CC3)C2=O)cc1,15.3,-8.7,i,-6.45*,42.4%*,i
CCOC(=O)N/N=C\c1ccc(-c2cc(Cl)ccc2Cl)o1,32.9,-4.9,i,i,x,x
O=C(NCCN1CCCC1)c1ccc2c(c1)N(Cc1cccc(Cl)c1)C(=O)c1ccccc1S2(=O)=O,7.9,-15.3,i,-9.49*,34.2%*,i
COC(=O)CCCCCN1C(=O)NC(C2CC2)C(C(=O)OCc2ccccc2)=C1C (stereo not given),10.2,-13.8,i,-5.37*,65.2%*,i
COc1cc(NC(=O)Nn2cnnc2)cc(OC)c1OC,-27.1,-2.0,i,i,x,x
O=C1N[C@@H](Cc2cn(S(=O)(=O)c3ccc([N+](=O)[O-])cc3)c3ccccc23)C(=O)N[C@H]1Cc1ccccc1,1.7,-16.3,i,i,x,x
CCN1CCn2c3c(c4cccc(C)c42)CCCC31 (stereo not given),-3.1,-0.1,i,-11.5*,36.0%*,i
Cn1cc(/C=C2\SC(=O)N(c3ccccc3)C2=O)c2ccccc21,10.7,-13.4,i,-6.55*,i,i
CCc1ccc(S(=O)(=O)NCc2cn3cccc(C)c3n2)s1,-15.5,12.0,i,-5.39*,44.9%*,i
CN1CCN(C(=O)CCCN2C(=O)/C(=C/c3ccccc3)SC2=S)CC1,9.3,-0.7,i,-6.63*,45.9%*,i
CN(CC(=O)Nc1ccc(Cl)c(C(F)(F)F)c1)C(=O)CCN1C(=O)C2CC=CCC2C1=O (stereo not given),-0.7,-6.8,i,i,x,x
